From ChEMBL document CHEMBL4715731, “Synthesis, antiarrhythmic activity, and toxicological evaluation of mexiletine analogues” (Eur J Med Chem, 2016)

Columns and labels:
Left cardiac atrium [1] = assay: Negative inotropic activity in guinea pig left atrium assessed as decrease in 1 Hz driven developed tension at 1 x 10^-5 M relative to control; format: tissue-based, Cavia porcellus; design: scale not given: the % may be the effect or the level left; conditions: 10 µM, dose 1 10^-5M
In short: (§1)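 Guinea pig left atria paced at 1 Hz (rectangular pulses 0.6–0.8 ms, […]) in PSS, pH 7.4, 35 °C, 95% O2–5% CO2. Isometric developed tension recorded. Cumulative concentrations 0.01–100 μM in PSS, each added after steady state. Change expressed as percent of control (n = 5–6).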

[2] = Binding affinity to P-gp in dog MDCK-MDR1 cells using calcein-AM as substrate at 100 uM after 30 mins by fluorescence analysis; format: ADME, cell-based, Canis lupus familiaris; conditions: mdck-mdr1, 0.5 h
In short: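 MDCK-MDR1 cells, 50,000/well, grown to confluence overnight. Compounds in medium incubated 30 min at 37 °C. Calcein-AM then added at 2.5 μM final for 30 min. Cells washed with ice-cold PBS; fluorescence read at 485/535 nm against untreated basal level.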

Left cardiac atrium [3] = assay: Antiarrhythmic activity in 50 Hz sinusoidal alternating current-induced guinea pig left atrium arrhythmias model assessed as increase in threshold of ac-arrhythmia measured for every 30 mins relative to control; format: functional, tissue-based; conditions: Cavia porcellus, 0.5 h
[4] = Toxicity in mouse assessed as motor coordination impairment by measuring number of falls from rotarod at 25 mg/kg, ip measured after 45 mins by rotarod test; format: organism-based; conditions: in vivo
[5] = Toxicity in mouse assessed as motor coordination impairment by measuring number of falls from rotarod at 50 mg/kg, ip measured after 30 mins by rotarod test; format: organism-based; conditions: in vivo, 0.5 h
Left cardiac atrium [6] = assay: Antiarrhythmic activity in 50 Hz sinusoidal alternating current-induced guinea pig left atrium arrhythmias model assessed as increase in threshold of ac-arrhythmia at 1 x 10^-4 M measured for every 30 mins relative to control; format: functional, Cavia porcellus; conditions: dose 1 10^-4M, 0.5 h, at 100 µM
In short: (§2)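 Guinea pig left atria mounted between platinum field electrodes in modified Krebs-Henseleit (pH 7.4, 95% O2–5% CO2, 35 °C), isometric force recorded. 50 Hz sinusoidal AC of rising strength applied; current intensity (mA/cm²) producing extra beats taken as ac-arrhythmia threshold. Stabilized 60 min, then compounds added cumulatively every 30 min.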

Ileum [7] = assay: Inhibition of calcium-induced contraction in K+-depolarized guinea pig longitudinal smooth muscle at 1 x 10^-4 M relative to control; format: tissue-based; conditions: Cavia porcellus, dose 1 10^-4M
Left cardiac atrium [8] = assay: Negative inotropic activity in guinea pig left atrium assessed as decrease in 1 Hz driven developed tension; format: tissue-based; conditions: Cavia porcellus
[9] = Toxicity in mouse assessed as motor coordination impairment by measuring number of falls from rotarod at 25 mg/kg, ip measured after 30 mins by rotarod test; format: organism-based; conditions: in vivo, 0.5 h
Right cardiac atrium [10] = assay: Negative chronotropic activity in guinea pig spontaneously beating right atrium assessed as decrease in atrial rate; format: tissue-based; conditions: Cavia porcellus
In short: (§3)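 Spontaneously beating guinea pig right atria in PSS, pH 7.4, 35 °C, gassed with 95% O2–5% CO2. Isometric recording of rate and developed force. Compounds added cumulatively, 0.01–100 μM, each after steady state. Percent change from control; rate data n = 7–8. EC50 by probit analysis.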

Aorta = assay: Inhibition of calcium-induced contraction in K+-depolarized guinea pig aortic strips at 1 x 10^-4 M relative to control; format: tissue-based; conditions: Cavia porcellus, dose 1 10^-4M
In short: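 Helicoidal guinea pig aortic strips at 1 g resting force in PSS at 35 °C, contracted with 80 mM KCl (K+ replacing Na+). At plateau (about 45 min), compounds added cumulatively, 0.1–100 μM.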

[11] = Toxicity in mouse assessed as motor coordination impairment by measuring number of falls from rotarod at 50 mg/kg, ip measured after 45 mins by rotarod test; format: organism-based; conditions: in vivo
[12] = Toxicity in mouse assessed as motor coordination impairment by measuring number of falls from rotarod at 50 mg/kg, ip measured after 60 mins by rotarod test; format: organism-based; conditions: in vivo, 1 h
[13] = Toxicity in mouse assessed as motor coordination impairment by measuring number of falls from rotarod at 25 mg/kg, ip measured after 60 mins by rotarod test; format: organism-based; conditions: in vivo, 1 h
Right cardiac atrium [14] = assay: Negative chronotropic activity in guinea pig spontaneously beating right atrium assessed as decrease in atrial rate at 1 x 10^-5 M relative to control; format: ADME, tissue-based, Cavia porcellus; design: scale not given: the % may be the effect or the level left; conditions: 10 µM, dose 1 10^-5M
In short: (§4)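 Isometric recording of rate and developed force. Compounds added cumulatively, 0.01–100 μM, each after steady state. Percent change from control; rate data n = 7–8. EC50 by probit analysis.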

HepG2 [15] = assay: Cytotoxicity against human HepG2 cells at EC50 concentration incubated for 2 hrs by MTT assay; format: cell-based; conditions: hepg2, 2 h
In short: (§5)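 HepG2 cells in DMEM with 10% FBS at 37 °C, 5% CO2, grown to 70% confluence. 10^4 cells/well treated in serum-free medium for 2 h. MTT at 0.5 mg/mL for 2 h, formazan dissolved in DMSO, absorbance read at 570 nm. Viability as percent of control MTT reduction; sextuplicate, repeated twice.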

Right cardiac atrium [16] = assay: Negative inotropic activity in guinea pig spontaneously beating right atrium assessed as decrease in developed tension; format: ADME, tissue-based; conditions: Cavia porcellus; in short: as §4
Right cardiac atrium [17] = assay: Negative inotropic activity in guinea pig spontaneously beating right atrium assessed as decrease in developed tension at 5 x 10^-6 M relative to control; format: ADME, tissue-based, Cavia porcellus; design: scale not given: the % may be the effect or the level left; conditions: 5 µM, dose 5 10^-6M; in short: as §3
Left cardiac atrium [18] = assay: Antiarrhythmic activity in 50 Hz sinusoidal alternating current-induced guinea pig left atrium arrhythmias model assessed as increase in threshold of ac-arrhythmia at 1 x 10^-5 M measured for every 30 mins relative to control; format: functional, Cavia porcellus; conditions: dose 1 10^-5M, 0.5 h, at 10 µM; in short: as §2
Ileum [19] = assay: Inhibition of calcium-induced contraction in K+-depolarized guinea pig longitudinal smooth muscle; format: tissue-based; conditions: Cavia porcellus
Left cardiac atrium [20] = assay: Potency index, ratio of mexiletine EC50 to test compound EC50 for antiarrhythmic activity in guinea pig left atrium model of current induced arrhythmias assessed as increase in threshold of ac-arrhythmia; format: functional, Cavia porcellus
Ileum [21] = assay: Inhibition of calcium-induced contraction in K+-depolarized guinea pig longitudinal smooth muscle at 1 x 10^-5 M relative to control; format: tissue-based; conditions: Cavia porcellus, dose 1 10^-5M
HepG2 [22] = assay: Cytotoxicity against human HepG2 cells at 10 times of EC50 concentration incubated for 2 hrs by MTT assay; format: cell-based; conditions: hepg2, 2 h; in short: as §5
[23] = Binding affinity to P-gp in dog MDCK-MDR1 cells using calcein-AM as substrate after 30 mins by fluorescence analysis; format: ADME, cell-based; conditions: Canis lupus familiaris, MDCK-MDR1, 0.5 h
Left cardiac atrium [24] = assay: Potency index, ratio of mexiletine EC50 to test compound EC50 for negative inotropic activity in guinea pig left atrium assessed as decrease in developed tension; format: ADME, tissue-based, Cavia porcellus
Left cardiac atrium [25] = assay: Negative inotropic activity in guinea pig left atrium assessed as decrease in 1 Hz driven developed tension at 1 x 10^-7 M relative to control; format: ADME, tissue-based, Cavia porcellus; design: scale not given: the % may be the effect or the level left; conditions: 0.1 µM, dose 1 10^-7M; in short: as §1
Right cardiac atrium [26] = assay: Negative chronotropic activity in guinea pig spontaneously beating right atrium assessed as decrease in atrial rate at 1 x 10^-4 M relative to control; format: ADME, tissue-based, Cavia porcellus; design: scale not given: the % may be the effect or the level left; conditions: 100 µM, dose 1 10^-4M; in short: as §3
Left cardiac atrium [27] = assay: Negative inotropic activity in guinea pig left atrium assessed as decrease in 1 Hz driven developed tension at 1x 10^-4 M relative to control; format: ADME, tissue-based, Cavia porcellus; design: scale not given: the % may be the effect or the level left; conditions: 100 µM, dose 1 10^-4M; in short: as §1
Ileum [28] = assay: Inhibition of calcium-induced contraction in K+-depolarized guinea pig longitudinal smooth muscle at 5 x 10^-5 M relative to control; format: tissue-based; conditions: Cavia porcellus, dose 5 10^-5M

Activity (Left cardiac atrium [1])	Activity [2]	EC50 (Left cardiac atrium [8])	EC50 (Right cardiac atrium [10])	Activity (Right cardiac atrium [14])	EC50 (Right cardiac atrium [16])	Activity (Right cardiac atrium [17])	IC50 (Ileum [19])	Structure (SMILES)	EC50 (Left cardiac atrium [3])	Activity [4]	Activity [5]	Activity (Left cardiac atrium [6])	inhibition at 100 µM (Ileum [7])	Activity [9]	inhibition at 100 µM (Aorta)	Activity [11]	Activity [12]	Activity [13]	Activity (HepG2 [15])	Activity (HepG2 [22])	other results
90%	Not Active	45 nM	14 nM					Cc1cccc(C)c1OCC(C)N.Cl (stereo not given) [MEXILETINE HYDROCHLORIDE]	11600 nM	0.8	3.8	64%	81%	1.3	5%	3.5					
		12 nM		24%	66 nM	57%	3600 nM	Cc1cccc(C)c1OCC(N)Cc1ccccc1.Cl (stereo not given)	4360 nM	1.9	4.4			2.9	33%	3.5	1.3	1.2	Non-Toxic	Non-Toxic	Activity (Left cardiac atrium [18]): 169%; Ratio EC50 (Left cardiac atrium [20]): 2.7; inhibition at 10 µM (Ileum [21]): 73%; EC50 [23]: 8400 nM; Ratio EC50 (Left cardiac atrium [24]): 4; Activity (Left cardiac atrium [25]): 79%
	Not Active	21 nM	13100 nM				19600 nM	Cc1cccc(C)c1OCC(N)C(C)C.Cl (stereo not given)	18400 nM	2.2	3	145%	88%	2.6	11%	2.1	1	1.1	Non-Toxic	Non-Toxic	Activity (Right cardiac atrium [26]): 55%; Activity (Left cardiac atrium [27]): 84%
92%	Not Active	42 nM		7%	1020 nM	77%	10700 nM	Cc1cccc(C)c1OCC(N)C(C)(C)C.Cl (stereo not given)	2110 nM	1.7	3.1			2.7	38%	1.8	1.2	0.8	Non-Toxic	Non-Toxic	inhibition at 50 µM (Ileum [28]): 73%; Activity (Left cardiac atrium [18]): 71%
